From ChEMBL document CHEMBL1156859, “Novel bis-2,2,6,6-tetramethylpiperidine (bis-TMP) and bis-mecamylamine antagonists at neuronal nicotinic receptors mediating nicotine-evoked dopamine release” (Bioorg Med Chem Lett, 2010)
Values belong to the compound of their own block, whether it stands above or below them.

How the values were obtained:
Format in all cases: functional
[1] = Antagonist activity at nicotinic acetylcholine receptor in rat striatal slices assessed as inhibition of S-(-)-nicotine-induced [3H]dopamine release
Procedure, shortened: (§1)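 Superfused rat striatal slices were stimulated with 10 μM S-(−)-nicotine, with analog present across 1 nM to 10 μM. Evoked [3H]DA overflow was expressed as a percent of tissue [3H] content and compared with nicotine alone. IC50 and Imax came from iterative nonlinear least-squares curve fitting, using 4-6 independent experiments.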

[2] = Antagonist activity at nicotinic acetylcholine receptor in rat striatal slices assessed as inhibition of S-(-)-nicotine-induced [3H]dopamine release at 100 nM relative to control
Procedure, shortened: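 Probe assay on superfused rat striatal slices: 100 nM analog against 10 μM S-(−)-nicotine-evoked [3H]DA release. Inhibition is expressed as a percentage of the nicotine response without analog, i.e. the fractional release evoked under control conditions. Each value comes from at least 3 independent experiments, each in duplicate (n = 3 rats/analog).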

[3] = Antagonist activity at nicotinic acetylcholine receptor in rat striatal slices assessed as inhibition of S-(-)-nicotine-induced [3H]dopamine release relative to control; procedure, shortened: as §1

SMILES: Cc1ccc[n+](CCCC#Cc2cc(C#CCCC[n+]3cccc(C)c3)cc(C#CCCC[n+]3cccc(C)c3)c2)c1.[Br-].[Br-].[Br-]
IC50 [1]: 0.2 nM
inhibition at 0.1 µM [2]: 40%
Imax [3]: 67%

SMILES: Cc1ccc[n+](CCCCCCCCCCCC[n+]2cccc(C)c2)c1.[Br-].[Br-]
IC50 [1]: 2 nM
Imax [3]: 78%

IC50 [1]: 107 nM
SMILES: CN(CCCC#Cc1cc(C#CCCCN(C)[C@@]2(C)[C@@H]3CC[C@@H](C3)C2(C)C)cc(C#CCCCN(C)[C@@]2(C)[C@@H]3CC[C@@H](C3)C2(C)C)c1)[C@@]1(C)[C@@H]2CC[C@@H](C2)C1(C)C
inhibition at 0.1 µM [2]: 73%
Imax [3]: 62%

IC50 [1]: 2.2 nM
SMILES: CC1(C)CCCC(C)(C)N1CCCCCCCCCCCCCN1C(C)(C)CCCC1(C)C
inhibition at 0.1 µM [2]: 56%
Imax [3]: 87%

IC50 [1]: 319 nM
SMILES: CN(CCCCCCCCCCCN(C)[C@@]1(C)[C@@H]2CC[C@@H](C2)C1(C)C)[C@@]1(C)[C@@H]2CC[C@@H](C2)C1(C)C
inhibition at 0.1 µM [2]: 35%
Imax [3]: 90%

SMILES: CC1(C)CCCC(C)(C)N1CCCCCCCCCCCCN1C(C)(C)CCCC1(C)C
inhibition at 0.1 µM [2]: 36%

SMILES: CC1(C)CCCC(C)(C)N1CCCCCCCCCCCN1C(C)(C)CCCC1(C)C
inhibition at 0.1 µM [2]: 22%

SMILES: CC1(C)CCCC(C)(C)N1CCCCCCCCN1C(C)(C)CCCC1(C)C
inhibition at 0.1 µM [2]: 18%

SMILES: CC1(C)CCCC(C)(C)N1CCCCCCCCCCN1C(C)(C)CCCC1(C)C
inhibition at 0.1 µM [2]: 5%

IC50 [1]: 46 nM
SMILES: CN(CCCCCCCCCCCCCN(C)[C@@]1(C)[C@@H]2CC[C@@H](C2)C1(C)C)[C@@]1(C)[C@@H]2CC[C@@H](C2)C1(C)C
inhibition at 0.1 µM [2]: 52%
Imax [3]: 83%
